Source: PubChem
In the library only some 2.9% were active in any assay of this set; here they are far more common.
FGF22 binding – binders of human FGF22 protein, primary screen, FGF22 synaptogenesis inhibitor project, biophysical, thermal shift, single point | Fibroblast growth factor 22 (Homo sapiens), Q9HCT0 | recombinant FGF22 thermal shift, SYPRO orange fluorescence; percent of sucrose octasulfate shift, DMSO zero | activity (Tm shift, normalised), % at 9.99 µM | actives 1.5% (n = 340,000) | AID 651658, 2012;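 active = mean Tm shift, scaled 0 neutral to 100 positive control, at about 1.3% or above, every replicate too, limit read from the data; inconclusive = no clear call, values can overlap the other calls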
Target sequence (Q9HCT0 whole entry, looked up): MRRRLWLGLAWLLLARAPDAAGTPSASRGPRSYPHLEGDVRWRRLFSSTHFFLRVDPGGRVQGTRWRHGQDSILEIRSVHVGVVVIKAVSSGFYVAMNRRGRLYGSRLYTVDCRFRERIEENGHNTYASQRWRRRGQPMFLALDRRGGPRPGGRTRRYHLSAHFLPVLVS
Vif inh – HIV Vif self-association inhibitors, primary screen, imaging, HEK293T, single point; HEK293T cells, Vif self-association by quenched fluorescence, 24 h; inhibition, % at 7.49 µM; actives 0.35% (n = 340,000); AID 602346, 2012; in the data active = inhibition above about 50%, passing the limit was not always enough; inconclusive = no clear call, values can overlap the other calls; inactive = below about 31%
Cneo AK release – Cryptococcus neoformans cell lysis inducers, primary screen, AK release luminescence, single concentration. C. neoformans lysis, adenylate kinase release luminescence, 4 h; normalised: neutral wells 0, clomiphene wells 100. lysis activity, % at 15 µM. actives 0.2% (n = 360,000). AID 651654, 2012;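 active = mean lysis activity across replicates of at least 80%, whatever share of replicates individually reach that level; inactive = mean lysis activity below 80%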
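Material – log-phase Cryptococcus neoformans yeast cells · Input – 5 × 10^6 yeast cells/mL · Medium – fresh YPD growth medium · Doses – single compound concentration per well · Timing – static 4 h at 37 °C with compound, 1 h detection · Detection – adenylate kinase release luminescence · Read-out – signal increase indicating cell lysis · Control set – Clomiphene as positive lysis control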
PglD DTNB – C. jejuni PglD acetyltransferase inhibitors, primary screen, biochemical, DTNB colorimetric, single point. actives 0.098% (n = 360,000). purified PglD enzyme, DTNB colorimetric CoA detection. AID 602405, 2012. inhibition, % at 12.5 µM. UDP-N-acetylbacillosamine N-acetyltransferase PglD (Campylobacter jejuni); in the data active = inhibition above about 16%, passing the limit was not always enough; inconclusive = no clear call, values can overlap the other calls
rRNA inh HTS – reduced GFP signal of wild-type E. coli, primary screen, bacterial rRNA inhibitor project, GFP/RFP fluorescence, OD600, single point; E. coli WT GFP vs humanized-ribosome RFP mutants, 24 h; active compounds read low; DMSO median 0, no signal -100; GFP signal change (wild-type ribosome), % (concentration not given with the values); actives 1.6% (n = 350,000); AID 720706, 2013;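 active = significant combined selectivity score with lowered wild-type GFP, culture density cut under 30%, mutant RFP and density less affected; inactive = any of these conditions unmet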
PGC1a acetyl inh – inhibitors of PGC1a acetylation signal, primary screen, cell-based, U2OS, AlphaScreen, inhibitor mode. AlphaScreen anti-acetyl-lysine; with virally co-expressed GCN5 acetyltransferase. inhibition, % at 15.6 µM. actives 0.17% (n = 350,000). AID 651687, 2012;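 active = every replicate shows inhibition of at least 40%; inconclusive = mean inhibition at least 40% but some replicate below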;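 also: 0% = neutral control wells and 100% = positive control wells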
* = called active by the depositor; ? = inconclusive; . = no result shown.

SMILES	FGF22 binding	Vif inh	Cneo AK release	PglD DTNB	rRNA inh HTS	PGC1a acetyl inh
O=C(Cn1nc(C(=O)O)c2ccccc2c1=O)Nc1cccc(S(=O)(=O)N2CCCCC2)c1	0	11	0	-3	-7	.
CCOC(=O)C1CCN(C(=O)Cc2cccc3ccccc23)CC1	.	-4	-2	0	.	4
C=CCc1cccc(/C=N/NC(=O)C(C)Nc2ccc(C)cc2)c1O (stereo not given)	1	11	0	2	-32*	3
C[C@@H]1CN([C@@H](C)CO)C(=O)CCCn2cc(nn2)CO[C@@H]1CN(C)C(=O)Nc1cccc(F)c1	.	.	.	.	1	1
Cc1noc(C)c1NC(=O)N(C)C[C@@H]1Oc2ccc(N(C)C)cc2C(=O)N([C@H](C)CO)C[C@H]1C	-3	.	-3	-1	0	10
O=C(NC(=O)N1CCN(c2ccccc2F)CC1)c1ccccc1	0	88*	1	-1	10	-3
Cc1ccc(CN2CCC(CO)(CC3CCCCO3)CC2)o1 (stereo not given)	0	-3	.	.	20	-1
COCC(=O)N(C[C@H]1N[C@@H](CO)[C@@H]1c1ccc(C2=CCCC2)cc1)C(C)C	.	.	1	-6	-1	-5
COC(=O)[C@]12CCCCC=C1N(Cc1ccccc1)C(=O)[C@H](CC(=O)N1CCCCC1)C2	0	.	.	.	-26*	.
C[C@H]1CCCCO[C@H](CN(C)C(=O)c2ccncc2)[C@@H](C)CN([C@@H](C)CO)C(=O)c2cc(NC(=O)Cc3ccccc3)ccc2O1	0	.	113*	-3	-1	9
COc1cc(CNc2ncc(-c3ccc(Br)cc3)n2C)cc(OC)c1OC	0	-3	2	-3	-19*	.
C=COCCNC(=O)Nc1ccc(Cl)c(Cl)c1	0	.	2	-2	-21*	2
COC(=O)N/N=C/c1cn(Cc2ccc(Cl)cc2Cl)c2ccccc12	0	-7	-3	3	-28*	-2
Cc1n[nH]c(C)c1S(=O)(=O)N1CCC(C(=O)N2CCn3c2nc2ccccc23)CC1	0	11	2	-1	-23*	.
COc1ccc(-n2nc(C(=O)NCC(=O)NCC3COc4ccccc4O3)c3ccccc3c2=O)cc1OC (stereo not given)	.	-11	.	.	-10	-38
C[C@H]1CN([C@@H](C)CO)C(=O)c2cccc(NC(=O)CCCCCC(=O)Nc3ccccc3N)c2O[C@H]1CN(C)Cc1ccc(C(F)(F)F)cc1	0	.	.	.	-2	-4
CC(C)N1C(=O)CCN(C=O)c2ccccc21	43*	12	.	.	17	.
CCCNC(=S)N1CCN(c2nc(C)nc3sc4c(c23)CCCC4)CC1	43*	-4	29	0	-30	-4
CNc1snc(C)c1C(=O)OCC(=O)c1ccc(Cl)cc1	0	-8	1	4	3	.
CCC(=O)N1[C@H](CO)[C@H](c2ccccc2)[C@H]1CN(CC)C(=O)c1cccc(F)c1	-1	.	96*	24	0	4
O=C(N/N=C/c1ccccn1)c1ccc(NC(=O)c2ccccc2Cl)cc1	0	-37	-2	-2	-21*	.
Fc1ccc(CNc2ccn3nc(-c4ccccc4)cc3n2)cc1	0	-2	-2	-2	-42	.
CN1N=C2c3ccccc3CCCC2C1c1ccc(F)cc1 (stereo not given)	0	5	.	.	-40*	2
O=C(C[n+]1cc(-c2ccccc2)n2c1CCC2)Nc1nc(-c2ccccc2)cs1	.	-4	0	6	.	.
Nc1nc(-c2ccccc2)c(-c2ccccc2)s1	.	7	-2	1	.	4
SMILES	FGF22 binding	Vif inh	Cneo AK release	PglD DTNB	rRNA inh HTS	PGC1a acetyl inh
C[C@H]1CN([C@@H](C)CO)C(=O)CCCn2nncc2CO[C@H]1CN(C)S(=O)(=O)c1ccc(F)cc1	0	1	2	2	8	-9
CSc1ncccc1C(=O)OCC(=O)NC(C)(C)C	0	52*	0	-2	11	1
CCn1nc(C)c(Br)c1-c1nc(-c2cccc(C)c2)no1	.	3	-1	0	9	4
O=C(c1cc(COc2ccc3ncccc3c2)on1)N1CCCC1	0	0	0	-1	-24*	8
C[C@H](CO)N1C[C@H](C)[C@@H](CN(C)CC2CC2)OCc2ccccc2-c2c(n(C)c3ccccc23)C1=O	.	.	.	.	5	.
CC(C)CC#Cc1cnc2c(c1)C(=O)N([C@H](C)CO)C[C@H](C)[C@H](CN(C)Cc1ccc3c(c1)OCO3)O2	0	.	-2	1	6	4
CCOc1ccc(-c2nc(-c3cccs3)c(CC(=O)O)s2)cc1OC	0	-1	-1	.	-19*	10
COc1cccc(S(=O)(=O)N2C[C@@H]3N[C@H](C2)C3c2ccc(-c3ccccc3OC)cc2)c1 (stereo not given in full)	.	.	.	.	3	-12
COc1cc(NC(=S)Nc2cccc(C)n2)cc(OC)c1OC	0	.	.	.	-13	.
O=C(O)c1ccc(Cn2cc(C(F)(F)F)ccc2=O)cc1	43*	-16	-1	3	4	.
O=C(COC(=O)CCc1ccccc1)NCc1ccccc1	0	3	-2	-1	3	-1
COc1cc(C(C[N+](=O)[O-])c2c(N)n(C)c(=O)n(C)c2=O)ccc1O (stereo not given)	0	2	.	.	1	-36
Cn1c(CO)cnc1SCc1ccc(Cl)cc1	.	-3	0	26*	.	-21
COc1ccc2c3c(n(C)c2c1)[C@@H](CO)N(C(=O)NC(C)C)CC31CCN(CC2CC2)CC1	0	.	.	.	2	.
Cc1ccccc1OCC1CNC(=O)O1 (stereo not given)	43*	16	.	.	12	5
CO[C@H]1CN(C)C(=O)c2ccc(NC(C)=O)cc2OC[C@H](C)N(C(=O)c2ccncc2)C[C@@H]1C	0	.	82*	6	2	8
Cc1ccc(C(=O)N/N=C/C=C/c2ccccc2)cc1	0	13	.	.	8	.
COCC(=O)Nc1ccc2c(c1)C(=O)N(C)[C@H]1CC[C@H](CC(=O)NCc3ccc(OC)cc3)O[C@@H]1CO2	0	.	1	1	2	-1
CCn1c(=O)c(-c2cc(=O)[nH][nH]2)c(O)c2ccccc21	0	1	0	-6	-9	9
CCN(C[C@H]1N[C@@](C)(C(=O)OC)[C@H]2C(=O)N(C)C(=O)[C@@H]12)C(=O)c1ccccc1	0	5	5	4	7	.
